How the values were obtained:
[1] = tested on: Cynomolgus monkey; assay: AUC (0 to infinity) in cynomolgus monkey at 1 mg/kg, iv; format: ADME, organism-based, Macaca fascicularis, Plasma; parameters: time infinity, dose 1 mg/kg, route intravenous; details: in vivo
Method in brief: (§1)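 Single IV bolus, plasma sampled serially to 24 h post-dose, drug measured by LC-MS/MS, parameters by non-compartmental analysis. Rats and monkeys n = 3 per dose, dogs n = 3 at 1 mg/kg and n = 2 at 20 mg/kg. Nude mice n = 27 per dose level, n = 3 per time point. Mice received the HCl salt in 10% hydroxypropyl-β-cyclodextrin; rats, dogs and monkeys received the TFA salt in PBS.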

[2] = tested on: Rattus norvegicus; assay: Volume of distribution at steady state in Sprague-Dawley rat at 20 mg/kg, iv; format: ADME, organism-based; parameters: dose 20 mg/kg, route intravenous; details: in vivo
Method in brief: (§2)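 Single IV bolus at 1 or 20 mg/kg of TFA salt in phosphate-buffered saline to male Sprague-Dawley rats (n = 3 per dose), Beagle dogs (n = 3 at 1 mg/kg, male; n = 2 at 20 mg/kg, male/female) and male cynomolgus monkeys (n = 3 per dose). Serial plasma to 24 h; LC-MS/MS; non-compartmental analysis.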

[3] = tested on: Canis familiaris; assay: Volume of distribution at steady state in Beagle dog at 20 mg/kg, iv; format: ADME, organism-based, Canis lupus familiaris; parameters: dose 20 mg/kg, route intravenous; details: in vivo; method in brief: as §2
[4] = tested on: Cynomolgus monkey; assay: Volume of distribution at steady state in cynomolgus monkey at 20 mg/kg, iv; format: ADME, organism-based, Macaca fascicularis; parameters: dose 20 mg/kg, route intravenous; details: in vivo; method in brief: as §2
[5] = tested on: Rattus norvegicus; assay: Terminal half life in Sprague-Dawley rat at 20 mg/kg, iv; format: ADME, organism-based; parameters: dose 20 mg/kg, route intravenous; details: in vivo; method in brief: as §1
[6] = tested on: Canis familiaris; assay: Terminal half life in Beagle dog at 20 mg/kg, iv; format: ADME, organism-based, Canis lupus familiaris; parameters: dose 20 mg/kg, route intravenous; details: in vivo; method in brief: as §1
[7] = tested on: Cynomolgus monkey; assay: Terminal half life in cynomolgus monkey at 20 mg/kg, iv; format: ADME, organism-based, Macaca fascicularis; parameters: dose 20 mg/kg, route intravenous; details: in vivo; method in brief: as §1
[8] = tested on: Rattus norvegicus; assay: Cmax in Sprague-Dawley rat at 20 mg/kg, iv; format: ADME, organism-based; parameters: dose 20 mg/kg, route intravenous; details: in vivo; method in brief: as §1
[9] = Cmax in Beagle dog at 20 mg/kg, iv; format: ADME, organism-based, Canis lupus familiaris; parameters: dose 20 mg/kg, route intravenous; details: in vivo; method in brief: as §1
[10] = tested on: Cynomolgus monkey; assay: Cmax in cynomolgus monkey at 20 mg/kg, iv; format: ADME, organism-based, Macaca fascicularis; parameters: dose 20 mg/kg, route intravenous; details: in vivo; method in brief: as §1
[11] = tested on: Rattus norvegicus; assay: AUC (0 to infinity) in Sprague-Dawley rat at 20 mg/kg, iv; format: ADME, organism-based, Plasma; parameters: time infinity, dose 20 mg/kg, route intravenous; details: in vivo; method in brief: as §1
[12] = tested on: Canis familiaris; assay: AUC (0 to infinity) in Beagle dog at 20 mg/kg, iv; format: ADME, organism-based, Canis lupus familiaris, Plasma; parameters: time infinity, dose 20 mg/kg, route intravenous; details: in vivo; method in brief: as §1
[13] = tested on: Cynomolgus monkey; assay: AUC (0 to infinity) in cynomolgus monkey at 20 mg/kg, iv; format: ADME, organism-based, Macaca fascicularis, Plasma; parameters: time infinity, dose 20 mg/kg, route intravenous; details: in vivo; method in brief: as §1
[14] = tested on: Mus musculus; assay: Cmax in mouse at 100 mg/kg, po; format: ADME, organism-based; parameters: dose 100 mg/kg, route oral; details: in vivo
Method in brief: (§3)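 Female mice given the mono-TFA salt orally at 100 mg/kg as a solution in PBS.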

[15] = tested on: Mus musculus; assay: AUC in mouse at 100 mg/kg, po; format: ADME, organism-based, Plasma; parameters: dose 100 mg/kg, route oral; details: in vivo; method in brief: as §3
[16] = tested on: Mus musculus; assay: Toxicity in po dosed mouse xenografted with human MDA-MB-231 cells assessed as effect on body weight measured on days 28; format: organism-based; details: in vivo
Method in brief: (§4)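 MDA-MB-231 cells (1.5 × 10^7, 1:1 Matrigel in PBS) implanted subcutaneously in right flank of female nude mice aged 6–8 weeks; ten per group, mean starting tumor 168 mm3. Oral gavage in PBS vehicle, 4.0 mL/kg, schedules including 10, 50 or 100 mg/kg weekly, 10 mg/kg daily or every third day. Body weights measured twice weekly.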

[17] = tested on: Mus musculus; assay: Toxicity in mouse xenografted with human MDA-MB-231 cells assessed as effect on body weight at 100 mg/kg, po after 28 days; format: organism-based; parameters: dose 100 mg/kg, route oral; details: in vivo, 672 h; method in brief: as §4
[18] = tested on: Rattus norvegicus; assay: Volume of distribution at steady state in Sprague-Dawley rat at 1 mg/kg, iv; format: ADME, organism-based; parameters: dose 1 mg/kg, route intravenous; details: in vivo; method in brief: as §2
[19] = Volume of distribution at steady state in Beagle dog at 1 mg/kg, iv; format: ADME, organism-based, Canis lupus familiaris; parameters: dose 1 mg/kg, route intravenous; details: in vivo, read-out: Vdss; method in brief: as §2
[20] = tested on: Cynomolgus monkey; assay: Volume of distribution at steady state in cynomolgus monkey at 1 mg/kg, iv; format: ADME, organism-based, Macaca fascicularis; parameters: dose 1 mg/kg, route intravenous; details: in vivo; method in brief: as §2
[21] = tested on: Rattus norvegicus; assay: Terminal half life in Sprague-Dawley rat at 1 mg/kg, iv; format: ADME, organism-based; parameters: dose 1 mg/kg, route intravenous; details: in vivo; method in brief: as §1
[22] = tested on: Canis familiaris; assay: Terminal half life in Beagle dog at 1 mg/kg, iv; format: ADME, organism-based, Canis lupus familiaris; parameters: dose 1 mg/kg, route intravenous; details: in vivo; method in brief: as §1
[23] = tested on: Cynomolgus monkey; assay: Terminal half life in cynomolgus monkey at 1 mg/kg, iv; format: ADME, organism-based, Macaca fascicularis; parameters: dose 1 mg/kg, route intravenous; details: in vivo; method in brief: as §1
[24] = tested on: Rattus norvegicus; assay: Cmax in Sprague-Dawley rat at 1 mg/kg, iv; format: ADME, organism-based; parameters: dose 1 mg/kg, route intravenous; details: in vivo; method in brief: as §1
[25] = tested on: Canis familiaris; assay: Cmax in Beagle dog at 1 mg/kg, iv; format: ADME, organism-based, Canis lupus familiaris; parameters: dose 1 mg/kg, route intravenous; details: in vivo; method in brief: as §1
[26] = tested on: Cynomolgus monkey; assay: Cmax in cynomolgus monkey at 1 mg/kg, iv; format: ADME, organism-based, Macaca fascicularis; parameters: dose 1 mg/kg, route intravenous; details: in vivo; method in brief: as §1
[27] = tested on: Rattus norvegicus; assay: AUC (0 to infinity) in Sprague-Dawley rat at 1 mg/kg, iv; format: ADME, organism-based, Plasma; parameters: time infinity, dose 1 mg/kg, route intravenous; details: in vivo; method in brief: as §1
[28] = tested on: Canis familiaris; assay: AUC (0 to infinity) in Beagle dog at 1 mg/kg, iv; format: ADME, organism-based, Canis lupus familiaris, Plasma; parameters: time infinity, dose 1 mg/kg, route intravenous; details: in vivo; method in brief: as §1
[29] = tested on: MDA-MB-231; assay: Antitumor activity against human MDA-MB-231 cells xenografted in mouse assessed as reduction in tumor volume at 100 mg/kg, po administered once in week measured on day 21 relative to control; parameters: scale not given: the % may be the effect or the level left

For `CN[C@@H](C)C(=O)N[C@H](C(=O)N1CCC[C@H]1C(=O)Nc1snnc1-c1ccccc1)C1CCCCC1.O=C(O)C(F)(F)F`, the AUC [1] was 0.71 µM·h, the Vdss [2] was 1.7 L/kg and the Vdss [3] was 1.5 L/kg. The Vdss [4] was 2.2 L/kg, the “beta t1/2” value [5] was 50.4 min and the “beta t1/2” value [6] was 120 min. For the same compound, the “beta t1/2” value [7] was 46.2 min, the Cmax [8] was 31 µM and the Cmax [9] was 30 µM. It also gave a Cmax [10] of 24 µM, an AUC [11] of 25 µM·h and an AUC [12] of 36 µM·h. The AUC [13] was 19 µM·h, the Cmax [14] was 53.7 µM and the AUC [15] was 203.5 µM·h. For the same compound, the Activity [16] was “>= 5%”, the Activity [17] was “Toxic” and the Vdss [18] was 2 L/kg. The Vd [19] was 1 L/kg, the Vdss [20] was 1.6 L/kg and the “beta t1/2” value [21] was 25.8 min. For the same compound, the “beta t1/2” value [22] was 54 min, the “beta t1/2” value [23] was 26.4 min and the Cmax [24] was 1.1 µM. It also gave a Cmax [25] of 3.8 µM, a Cmax [26] of 1.46 µM and an AUC [27] of 0.51 µM·h. The AUC [28] was 2.1 µM·h and the Activity [29] was 85%.
